Published values of several laboratories.
Target: Casein kinase I isoform delta (CSNK1D, Homo sapiens, UniProt P48730)

| Compound | test | conditions | quantity | value |
| --- | --- | --- | --- | --- |
| CCCOc1ccc(OC)c(F)c1C(=O)c1ccc(C(=O)N[C@@H]2CNC[C@H]2NC(=O)c2ccc3[nH]ncc3c2)cc1 | enzyme activity, inhibitor | 10 µM | remaining activity | 43% |
| COc1cc2c(Nc3ccc(Br)cc3F)ncnc2cc1OCC1CCN(C)CC1 | cell-free assay | 0.5 µM | remaining signal | 94.4% |
| COc1cc2ncnc(Nc3ccc(Oc4ccccc4)cc3C)c2cc1OC | enzyme activity, inhibitor | 1 µM | inhibition | 0% |
| Cc1cnc(NC2CCOCC2)nc1-n1cnc(C(=O)NC(CN)c2cc(F)cc(Cl)c2)c1 (stereo not shown) | enzyme activity, inhibitor, radiometric | 1 µM | remaining activity | 53% |
| Cc1nc(N2CC[C@@H](O)C2)ncc1-c1cc(C(F)(F)F)cc2[nH]ncc12 | cell-free assay, competition with immobilised ligand | 1 µM | remaining binding | 95% |
| CN1CC(Oc2cnc(C#N)cc2-c2ccn3nc(NC(=O)C4CC4)cc3c2)C1 | enzyme activity, inhibitor | 1 µM | inhibition | -20% |
| COc1cc(Cl)c(C(=O)N[C@@H](CN[C@H]2CC[C@@H](N)CC2)Cc2ccc(C#N)cc2)cc1-c1ccc(CN[C@H](C)c2ccc(C)cc2)o1 | enzyme activity, inhibitor | 1 µM | remaining activity | 89% |
| C[C@@]1(Cc2ccc(C#N)cc2)C(=O)N(c2cc(Cl)cc(Cl)c2)c2ncc(C(=O)NC3(c4nc(C5CCC5)no4)CC3)n21 | cell-free assay, competition with immobilised ligand | 1 µM | remaining binding | 100% |
| COc1cc(/C=C/C(=O)CC(=O)/C=C/c2ccc(O)c(OC)c2)ccc1O | enzyme activity, inhibitor | 1 µM | activity vs control | 105% |
| COc1cc2ncnc(Nc3ccc(F)c(Cl)c3)c2cc1OCCCN1CCOCC1 | cell-free assay | 0.5 µM | remaining signal | 90.4% |
| O=C(NCc1ncc(C(F)(F)F)cc1Cl)c1ccc2c(c1)C1(CCS(=O)(=O)CC1)[C@@H](C1CC1)N2S(=O)(=O)c1ccc(F)cc1 | cell-free assay, competition with immobilised ligand | 1 µM | remaining binding | 93% |
| COc1cc(Nc2cnc(C#N)c(O[C@H](C)CN(C)C)n2)ncc1-c1cnn(C)c1 | enzyme activity, inhibitor, radiometric | 1 µM | remaining activity | 76% |
| O=C(Nc1cnn(-c2csc(C(=O)NC3COC3)c2)c1)Nc1ccccc1Cl | enzyme activity, inhibitor | 5 µM | remaining activity | 101% |
| CC(C)(C)c1nc(-c2cccc(NS(=O)(=O)c3c(F)cccc3F)c2F)c(-c2ccnc(N)n2)s1 | enzyme activity, inhibitor, radiometric | 1 µM | remaining activity | 81% |
| Nc1cnc(N2CCc3cc(S(=O)(=O)Nc4c(F)cc(Cl)cc4F)cc(N4CCCC4=O)c32)nc1 | cell-free assay, competition with immobilised ligand | 1 µM | remaining binding | 98% |
| CNc1cccc2cc(C(=O)Nc3ccc(C(=O)O)cc3)c(=O)[nH]c12 | enzyme activity, inhibitor | 10 µM | inhibition | 25% |
| CCCS(=O)(=O)Nc1ccc(F)c(C(=O)c2c[nH]c3ncc(-c4ccc(Cl)cc4)cc23)c1F | enzyme activity, inhibitor | 1 µM | inhibition | < 10% |
| CO[C@@H](C)c1c(Nc2ccc([C@H](N(C)C(=O)C3CCS(=O)(=O)CC3)C(F)(F)F)cc2)cnc2cc(Cl)nn12 | cell-free assay, competition with immobilised ligand | 1 µM | remaining binding | 88% |
| CS(=O)(=O)CCNCc1ccc(-c2ccc3ncnc(Nc4ccc(OCc5cccc(F)c5)c(Cl)c4)c3c2)o1 | cell-free assay | 0.5 µM | remaining signal | 91.2% |
| Cc1cc(-n2nc(Cc3cc(F)cc(C(F)(F)F)c3)nc2C)ccc1C(N)=O | cell-free assay, competition with immobilised ligand | 1 µM | remaining binding | 100% |
| FC(F)(F)Oc1cccc(-c2cnc3ccc(-c4ccncc4)nn23)c1 | enzyme activity, inhibitor, radiometric | 1 µM | activity vs control | 100% |
| O=C1CCc2cc(Nc3cc(OC4CCOCC4)c([N+](=O)[O-])cc3Cl)ccc2N1 | cell-free assay, competition with immobilised ligand | 1 µM | remaining binding | 90% |
| O=C(CSc1nc2nccnc2c(=O)n1CCc1ccccc1)Nc1nccs1 | enzyme activity, inhibitor | 10 µM | inhibition | 7% |
| O=C1NC(=O)c2cc(Nc3ccc(F)cc3)c(Nc3ccc(F)cc3)cc21 | cell-free assay | 0.5 µM | remaining signal | 109% |
| CS(=O)(=O)N1CCCC(NC(=O)[C@H](CCC2CCCCC2)NC(=O)c2ccc(CNC(=O)c3cnc4ccccn34)cc2)C1 (stereo partly shown) | cell-free assay, competition with immobilised ligand | 0.1 µM | remaining binding | 84% |
